In ChEMBL document CHEMBL1123250, “Chloroalanyl antibiotic peptides: antagonism of their antimicrobial effects by L-alanine and L-alanyl peptides in gram-negative bacteria” (1986):
In brackets after ≈: the same amount, converted by molar mass.

Columns and labels:
Staphylococcus aureus = experiment: Compound was tested for antibacterial activity against Staphylococcus aureus; type: functional
Procedure, shortened: (§1)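 Agar dilution MIC on defined peptide susceptibility agar. Inoculum made by growing overnight in liquid peptide susceptibility medium, then diluting to about 1 × 10^7 cfu/mL. Applied by Steers replicator to plates carrying serial 2-fold peptide dilutions. Incubated overnight at 37 °C. MIC = lowest concentration allowing growth of fewer than 10 colonies after 16-18 h.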

Haemophilus influenzae = experiment: Compound was tested for antibacterial activity against Hemophilus influenzae; type: functional
Procedure, shortened: (§2)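 Inoculum made from colonies grown overnight on chocolate or blood agar, resuspended in liquid medium to 10' cfu/mL. Applied by Steers replicator to serial 2-fold peptide dilutions. Incubated overnight at 37 °C under 7% CO2. MIC = lowest concentration giving fewer than 10 colonies at 16-18 h.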

Streptococcus pyogenes = experiment: Compound was tested for antibacterial activity against Streptococcus pyogenes; type: functional; procedure, shortened: as §2
Proteus mirabilis = experiment: Compound was tested for antibacterial activity against Proteus mirabilis; type: functional; procedure, shortened: as §1
Enterococcus faecalis = experiment: Compound was tested for antibacterial activity against Streptococcus faecalis; type: functional; procedure, shortened: as §1
[1] = system: Staphylococcus epidermidis; experiment: Compound was tested for antibacterial activity against Staphylococcus epidermidis; type: functional; procedure, shortened: as §1
Escherichia coli [2] = experiment: Compound was tested for antibacterial activity against Escherichia coli; type: functional; procedure, shortened: as §1
Streptococcus agalactiae = experiment: Compound was tested for antibacterial activity against Streptococcus agalactiae; type: functional; procedure, shortened: as §2
Shigella flexneri = experiment: Compound was tested for antibacterial activity against Shigella flexneri; type: functional; procedure, shortened: as §1
Escherichia coli [3] = experiment: Compound was tested for enzyme activity against transaminase B; per mg protein
Procedure, shortened: (§3)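 Homogenates of E. coli JSR-0 taken 30 min after agent addition at ~100 Klett units (Davis-Mingioli medium with Met/Pro, Leu/Ile/Val, and in some cultures sucrose or L-Ala). Valine→α-ketoisovalerate transamination read in Tris-HCl pH 7.8 with pyridoxal phosphate and α-ketoglutarate at 37 °C. Timed aliquots derivatized with 2,4-dinitrophenylhydrazine; hydrazone read at 430 nm against a standard curve.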

[4] = target: Alanine racemase, biosynthetic (Escherichia coli K-12) (UniProt P0A6B4); experiment: Compound was tested for enzyme activity against alanine racemase; per mg protein
Alanine racemase, biosynthetic (Escherichia coli K-12), sequence (P0A6B4 whole entry): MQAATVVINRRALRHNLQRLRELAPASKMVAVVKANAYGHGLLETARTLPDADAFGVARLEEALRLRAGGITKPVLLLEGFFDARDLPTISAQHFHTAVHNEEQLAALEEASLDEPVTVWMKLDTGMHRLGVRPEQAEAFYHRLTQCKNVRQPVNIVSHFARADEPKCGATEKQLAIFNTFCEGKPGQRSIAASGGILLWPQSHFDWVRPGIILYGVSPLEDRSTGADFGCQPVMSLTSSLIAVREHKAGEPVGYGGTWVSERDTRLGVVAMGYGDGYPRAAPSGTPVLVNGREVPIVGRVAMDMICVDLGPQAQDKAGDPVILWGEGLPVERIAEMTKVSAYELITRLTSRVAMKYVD
Procedure, shortened: (§4)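 E. coli JSR-0 grown at 37 °C in Davis-Mingioli medium with Met/Pro (50 µg/mL) and Leu/Ile/Val (100 µg/mL). Some cultures had 5% sucrose or 500 µg/mL L-Ala. Agent added at ~100 Klett units; cells harvested after 30 min, washed and sonicated. Racemase read D→L in the supernatant, coupled to L-alanine dehydrogenase (NADH, 340 nm): 10 mM D-Ala, 5 mM NAD+, CHES pH 9.0, 37 °C.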

Morganella morganii = experiment: Compound was tested for antibacterial activity against Morganella morganii; type: functional; procedure, shortened: as §1
Enterobacter cloacae = experiment: Compound was tested for antibacterial activity against Enterobacter cloacae; type: functional; procedure, shortened: as §1
[5] = target: Alanine racemase, biosynthetic (Escherichia coli K-12) (UniProt P0A6B4); experiment: Compound was tested for enzyme activity against alanine racemase; per mg of protein; procedure, shortened: as §4
Escherichia coli [6] = experiment: Compound was tested for enzyme activity against transaminase B; per mg of protein; procedure, shortened: as §3

Structure (SMILES)	MIC (Staphylococcus aureus) [µg/mL]	MIC (Haemophilus influenzae) [µg/mL]	MIC (Streptococcus pyogenes) [µg/mL]	MIC (Proteus mirabilis) [µg/mL]	MIC (Enterococcus faecalis) [µg/mL]	MIC [1] [µg/mL]	MIC (Escherichia coli [2]) [µg/mL]	MIC (Streptococcus agalactiae) [µg/mL]	MIC (Shigella flexneri) [µg/mL]	specific activity (Escherichia coli [3]) [µmol/min/mg]	specific activity [4] [µmol/min/mg]	MIC (Morganella morganii) [µg/mL]	MIC (Enterobacter cloacae) [µg/mL]	specific activity [5] [µmol/min/mg]	specific activity (Escherichia coli [6]) [µmol/min/mg]
CCC[C@H](N)C(=O)N[C@@H](CCl)C(=O)O	0.25 (≈ 1.12 µM)	–	–	–	–	–	–	–	–	–	–	–	–	–	–
NCCC(=O)N[C@@H](CCl)C(=O)O	0.78 (≈ 4.01 µM)	> 100	–	> 100	> 100	6.25 (≈ 32.1 µM)	> 100	> 100	> 100	–	–	–	–	–	–
O=C(O)[C@H](CCl)NC(=O)[C@@H]1CCCN1	0.39 (≈ 1.77 µM)	25 (≈ 113 µM)	6.25 (≈ 28.3 µM)	> 100	< 0.1	1.56 (≈ 7.07 µM)	6.25 (≈ 28.3 µM)	12.5 (≈ 56.6 µM)	> 100	–	–	–	–	–	–
O=C(N[C@H](CO)[C@H](O)c1ccc([N+](=O)[O-])cc1)C(Cl)Cl	–	–	–	–	–	–	–	–	–	0.0541	0.0176	–	–	–	–
N[C@@H](CCl)C(=O)N[C@@H](CCl)C(=O)N[C@@H](CCl)C(=O)O	0.2 (≈ 0.598 µM)	6.25 (≈ 18.7 µM)	0.39 (≈ 1.17 µM)	–	< 0.1	0.1 (≈ 0.299 µM)	25 (≈ 74.7 µM)	0.78 (≈ 2.33 µM)	6.25 (≈ 18.7 µM)	–	–	–	–	–	–
NCC(=O)N[C@@H](CCl)C(=O)O	0.025 (≈ 0.138 µM)	0.2 (≈ 1.11 µM)	0.05 (≈ 0.277 µM)	> 100	> 100	0.05 (≈ 0.277 µM)	3.12 (≈ 17.3 µM)	0.39 (≈ 2.16 µM)	1.56 (≈ 8.64 µM)	–	–	> 100	1.56 (≈ 8.64 µM)	–	–
CSCC[C@H](N)C(=O)N[C@@H](CCl)C(=O)O	–	–	1.56 (≈ 6.12 µM)	50 (≈ 196 µM)	–	–	–	–	–	–	–	50 (≈ 196 µM)	–	–	–
CCCC[C@H](N)C(=O)N[C@@H](CCl)C(=O)O	0.0125 (≈ 0.0528 µM)	25 (≈ 106 µM)	25 (≈ 106 µM)	> 100	3.12 (≈ 13.2 µM)	0.0125 (≈ 0.0528 µM)	3.12 (≈ 13.2 µM)	< 0.1	3.12 (≈ 13.2 µM)	–	–	> 100	6.25 (≈ 26.4 µM)	–	–
N[C@@H](Cc1ccccc1)C(=O)N[C@@H](CCl)C(=O)O	0.05 (≈ 0.185 µM)	12.5 (≈ 46.2 µM)	< 0.1	100 (≈ 369 µM)	0.39 (≈ 1.44 µM)	0.05 (≈ 0.185 µM)	25 (≈ 92.3 µM)	6.25 (≈ 23.1 µM)	100 (≈ 369 µM)	–	–	–	–	–	–
CSCC[C@H](N)C(=O)N[C@@H](CCl)C(=O)N[C@@H](CCl)C(=O)O	0.025 (≈ 0.0694 µM)	0.39 (≈ 1.08 µM)	6.25 (≈ 17.3 µM)	> 100	0.05 (≈ 0.139 µM)	0.0125 (≈ 0.0347 µM)	1.56 (≈ 4.33 µM)	< 0.1	12.5 (≈ 34.7 µM)	–	–	> 100	> 100	–	–
NC(=O)CC[C@H](N)C(=O)N[C@@H](CCl)C(=O)O	0.05 (≈ 0.199 µM)	> 100	< 0.1	> 100	0.78 (≈ 3.1 µM)	0.05 (≈ 0.199 µM)	1.56 (≈ 6.2 µM)	0.78 (≈ 3.1 µM)	> 100	–	–	–	–	–	–
CSCC[C@H](N)C(=O)N[C@@H](C)C(=O)N[C@@H](CCl)C(=O)O	0.05 (≈ 0.153 µM)	> 100	25 (≈ 76.7 µM)	> 100	6.25 (≈ 19.2 µM)	0.025 (≈ 0.0767 µM)	> 100	< 0.1	> 100	–	–	> 100	> 100	–	–

The remaining lines, values ahead:

MIC (Staphylococcus aureus) [µg/mL]	MIC (Haemophilus influenzae) [µg/mL]	MIC (Streptococcus pyogenes) [µg/mL]	MIC (Proteus mirabilis) [µg/mL]	MIC (Enterococcus faecalis) [µg/mL]	MIC [1] [µg/mL]	MIC (Escherichia coli [2]) [µg/mL]	MIC (Streptococcus agalactiae) [µg/mL]	MIC (Shigella flexneri) [µg/mL]	specific activity (Escherichia coli [3]) [µmol/min/mg]	specific activity [4] [µmol/min/mg]	MIC (Morganella morganii) [µg/mL]	MIC (Enterobacter cloacae) [µg/mL]	specific activity [5] [µmol/min/mg]	specific activity (Escherichia coli [6]) [µmol/min/mg]	Structure (SMILES)
0.025 (≈ 0.106 µM)	6.25 (≈ 26.4 µM)	< 0.1	25 (≈ 106 µM)	< 0.1	0.0125 (≈ 0.0528 µM)	3.12 (≈ 13.2 µM)	1.56 (≈ 6.59 µM)	50 (≈ 211 µM)	–	–	–	–	–	–	CC(C)C[C@H](N)C(=O)N[C@@H](CCl)C(=O)O
0.05 (≈ 0.17 µM)	> 100	0.1 (≈ 0.34 µM)	–	> 100	0.025 (≈ 0.0851 µM)	> 100	3.12 (≈ 10.6 µM)	> 100	–	–	–	–	–	–	CC(C)[C@H](N)C(=O)N[C@@H](C)C(=O)N[C@@H](CCl)C(=O)O
0.39 (≈ 1.87 µM)	12.5 (≈ 59.9 µM)	–	> 100	100 (≈ 479 µM)	3.12 (≈ 15 µM)	6.25 (≈ 30 µM)	6.25 (≈ 30 µM)	100 (≈ 479 µM)	–	–	–	–	–	–	CN[C@@H](C)C(=O)N[C@@H](CCl)C(=O)O
0.025 (≈ 0.106 µM)	6.25 (≈ 26.4 µM)	< 0.1	12.5 (≈ 52.8 µM)	< 0.1	0.05 (≈ 0.211 µM)	3.12 (≈ 13.2 µM)	3.12 (≈ 13.2 µM)	25 (≈ 106 µM)	–	–	–	–	–	–	CC[C@H](C)[C@H](N)C(=O)N[C@@H](CCl)C(=O)O
0.025 (≈ 0.12 µM)	< 0.1	12.5 (≈ 59.9 µM)	> 100	6.25 (≈ 30 µM)	0.025 (≈ 0.12 µM)	1.56 (≈ 7.48 µM)	< 0.1	1.56 (≈ 7.48 µM)	–	–	50 (≈ 240 µM)	25 (≈ 120 µM)	–	–	CC[C@H](N)C(=O)N[C@@H](CCl)C(=O)O
0.025 (≈ 0.112 µM)	12.5 (≈ 56.1 µM)	< 0.1	100 (≈ 449 µM)	< 0.1	< 0.0125	1.56 (≈ 7.01 µM)	1.56 (≈ 7.01 µM)	> 100	–	–	–	–	–	–	CC(C)[C@H](N)C(=O)N[C@@H](CCl)C(=O)O
0.025 (≈ 0.0941 µM)	> 100	0.2 (≈ 0.753 µM)	–	> 100	0.025 (≈ 0.0941 µM)	> 100	12.5 (≈ 47 µM)	> 100	–	–	–	–	–	–	C[C@H](N)C(=O)N[C@@H](C)C(=O)N[C@@H](CCl)C(=O)O
–	–	–	–	–	0.0125 (≈ 0.0642 µM)	–	–	–	–	–	–	–	0.0117	0	C[C@H](N)C(=O)N[C@@H](CCl)C(=O)O
